# Rows were chosen to be rich in hits. Some 3.1% of all compounds tested hit in one or more screens of this group.
# V-ATPase pH = alters yeast V-ATPase proton transport. S. cerevisiae, pHLuorin cytosolic pH fluorescence. AID 504577. actives 0.37% (n = 350,000). response, % at 10 µM; in the data active means response mostly above about 7.3%, no sharp cut-off; inactive means mostly below about 5.4%; further: actives read high
# aDG glyco act = increases alpha dystroglycan glycosylation. AID 624168. actives 0.22% (n = 360,000). Pro5-aDG cells, alpha-DG glycosylation AlphaScreen (IIH6); 0% Pro5, 100% B10-LARGE cell signal. activation, % at 10 µM;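 active means activation of at least 8% versus controls, or a plate z-score of at least 8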;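 further: Pro5 are CHO cells carrying HIG-tagged alpha-DG that lacks glycosylation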
# ADAM10 inh = inhibitors of human ADAM10; O14672; recombinant ADAM10, EDANS/DABCYL FRET peptide cleavage, 3 h; inhibition, % at 7 µM; actives 0.62% (n = 370,000); AID 720582;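 active means inhibition above a per-campaign cutoff equal to the mean of compounds falling between control-based bounds plus 3 SD, cut at about 20% in these data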;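 further: 0% = DMSO wells while the 100% control is not disclosed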
# Target sequence (O14672 214-748 limits assumed): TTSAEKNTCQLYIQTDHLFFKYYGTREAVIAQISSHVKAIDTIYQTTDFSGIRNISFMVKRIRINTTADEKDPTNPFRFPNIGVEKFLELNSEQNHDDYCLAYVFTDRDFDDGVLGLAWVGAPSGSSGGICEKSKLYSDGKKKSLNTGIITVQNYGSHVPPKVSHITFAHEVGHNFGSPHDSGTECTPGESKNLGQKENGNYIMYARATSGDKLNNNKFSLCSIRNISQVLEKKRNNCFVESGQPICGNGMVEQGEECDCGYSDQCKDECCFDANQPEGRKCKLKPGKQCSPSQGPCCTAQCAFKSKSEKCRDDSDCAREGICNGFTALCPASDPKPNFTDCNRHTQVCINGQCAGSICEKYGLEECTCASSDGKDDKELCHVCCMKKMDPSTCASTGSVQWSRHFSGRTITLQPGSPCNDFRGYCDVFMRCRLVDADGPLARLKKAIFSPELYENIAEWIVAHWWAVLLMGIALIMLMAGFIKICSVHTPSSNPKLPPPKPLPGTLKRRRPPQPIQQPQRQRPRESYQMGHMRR
# Lipid droplet = hepatic lipid droplet formation modulation; actives 0.4% (n = 240,000); inhibition, % at 6.5 µM; AML12 mouse hepatocytes, oleate lipid droplets, BODIPY imaging; AID 1656;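 active means lipid droplet intensity inhibited by at least 50%, with more than 500 cells counted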
#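 Technique: fluorescence imaging, 20x objective, two fields per well / Assay system: AML12 hepatocytes (mouse) / Measure: % inhibition of lipid droplet signal / Doses: 6.5 µM single-point dosing / Incubation: overnight exposure / Reagent: 100 µM oleic acid challenge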
# MPTP block = blocks calcium-induced mitochondrial swelling; isolated mouse mitochondria, Ca2+ swelling absorbance, 30 min; inhibition, % at 10 µM; actives 1.4% (n = 360,000);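 active means inhibition of 50% or more, scaled per plate between neutral and stimulator controls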;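 further: 0% = DMSO wells given calcium and 100% = 1 mM EGTA wells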
# ADAM17 inh = inhibitors of human ADAM17. AID 720648. actives 0.83% (n = 370,000). recombinant ADAM17, EDANS/DABCYL FRET peptide cleavage. P78536. inhibition, % at 6.95 µM;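 active means inhibition above the mean of compounds lying between control limits plus 3 SD, set per campaign, cut at about 8.5% in these data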;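 further: 0% = DMSO-only wells as the low control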
# Rh123 counter = mitochondrial membrane potential, counter-screen; shares compounds with MPTP block; isolated mitochondria, Rhodamine 123 fluorescence; inhibition, % at 10 µM; actives 78% (n = 5,000); AID 624504; in the data active means inhibition above about 22%;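 further: 0% = DMSO vehicle and 100% = positive control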
# MPTP swell DR = dose response confirmation of mitochondrial permeability transition pore inhibitors; IC50, µM; AID 651561; isolated mitochondria swelling, absorbance; shares compounds with MPTP block; actives 58% (n = 780); in the data active means IC50 below about 20 µM
# MPTP cs DR = MPTP inhibitor counter-screen activity, dose response; isolated mitochondria counterscreen, fluorescence read-out; shares compounds with MPTP block; actives 49% (n = 780); IC50, µM; AID 651564; in the data active means IC50 below about 80 µM
# Active calls of the source: *; i = inactive; · = not tested or not shown.
SMILES,V-ATPase pH,aDG glyco act,ADAM10 inh,Lipid droplet,MPTP block,ADAM17 inh,Rh123 counter,others
CCn1c(SCC(=O)Nc2ccc(C(=O)OC)cc2)nnc1-c1cccs1,-6,0,-3,5,2,-8,·,
O=[N+]([O-])c1ccc2c(c1)C(=NO)c1cc(Cl)c(Cl)cc1-2,0,0,-3,·,61*,-2,36*,
N#C/C(=C(/O)c1cccc(F)c1)c1nc2ccccc2s1,2,0,-3,-16,87*,-1,86*,
Fc1ccc(-n2c(=S)[nH]c3cccnc32)cc1,2,0,-3,0,-1,-3,·,
FC(F)(F)c1cnc(N2CCN(C(=S)NCc3ccccc3)CC2)c(Cl)c1,-5,0,3,-6,54*,2,51*,
COC(=O)NC(NC(=S)Nc1cccc(C)c1)C(Cl)(Cl)Cl (stereo unspecified),2,0,2,22,1,1,·,
C[C@H](CO)N1C[C@H](C)[C@H](CN(C)Cc2ccccc2)Oc2c(NC(=O)Nc3ccc(F)cc3)cccc2C1=O,2,1,12,·,1,3,·,
O=C(Nc1cccc(Br)c1)OC1CC2CC1[C@H]1CCCCN1C2 (stereo partly specified),·,·,-15,·,·,-9,·,
Cc1cc(C)cc(NC(=O)Nc2cc(S(=O)(=O)N(C)C)ccc2C)c1,1,1,3,-6,64*,-3,84*,
CCCCCn1c(N)c(-c2nc3ccccc3s2)c2c([N+](=O)[O-])nn(C)c(=O)c21,0,0,·,·,104*,·,-1,MPTP swell DR=i;MPTP cs DR=<2.5*
COC(=O)C1CCN(C(=O)C2CC(=O)N(c3ccc(OC)cc3)C2c2ccc(OC)cc2)CC1 (stereo unspecified),·,·,2,·,·,0,·,
CCCCNC(=O)C[C@H]1C[C@@]2(C(=O)OC)C(=C[C@H](C(C)C)O[C@@H]2C2CC2)N(Cc2ccc3c(c2)OCO3)C1=O,·,·,2,·,·,-3,·,
CCN(CC)CCNC(=O)c1cc(-c2cccnc2)nc2ccc(S(=O)(=O)N3CCC(C)CC3)cc12,-2,0,-7,-5,0,-6,·,
O=C(CCSc1ccc(Cl)c(Cl)c1)NC12CC3CC(CC(C3)C1)C2,-3,0,11,·,52*,6,45*,
CC(C)c1cccc(-c2csc(C(C)(O)c3ccncc3)n2)c1 (stereo unspecified),·,6,7,·,95*,0,89*,
CC(CC(=O)Nc1ccc(Cl)c([N+](=O)[O-])c1)c1ccccc1 (stereo unspecified),-3,0,8,·,105*,2,90*,
Cc1cc([N+](=O)[O-])ccc1NC(=S)NC1CCCC1,7,0,-8,0,67*,-2,97*,
O=C(Nc1cccc(Br)c1)c1ccc(Cl)c(S(=O)(=O)N2CCOCC2)c1,1,2,11,9,54*,5,75*,
CCOC(=O)C1(Cc2ccccc2)CCN(Cc2ccccc2[N+](=O)[O-])CC1,·,·,5,·,·,2,·,
CC(C)S(=O)(=O)c1csc(NC(=O)Nc2cccc([N+](=O)[O-])c2)c1Cl,-7,0,-5,-8,84*,-1,69*,
CC(C)(C)c1ccc(C(=O)OC/C(O)=C(\C#N)c2nc3ccccc3s2)cc1,-2,0,0,27,97*,-3,70*,
O=C(C1CC1)N1CCC(c2nc(-c3ccc(S(=O)(=O)N4CCCC4)cc3)no2)CC1,2,0,-5,7,0,-3,·,
CC(Cc1cccs1)NC(=O)Nc1ccc([N+](=O)[O-])cc1 (stereo unspecified),4,0,15,-4,86*,5,91*,
CCSc1ccc([C@@H]2[C@@H]3C(=O)N(CC)C(=O)[C@@H]3[C@]3(C(=O)OC)CCCCN23)cc1OC,1,0,6,·,0,-2,·,
O=c1[nH]c(-c2ccccc2F)nc2c1sc(=S)n2Cc1ccccc1,0,0,5,22,66*,0,69*,
COc1ccc(NC(=O)c2c(Nc3ccccc3)sc(C(=O)c3ccc(F)cc3)c2N)cc1,4,1,5,-79,92*,1,83*,
Fc1ccc(-[n+]2nc(Nc3ccccc3)sc2-c2cccc(Cl)c2Cl)cc1,-1,0,7,-2,95*,4,109*,
